13 molecules from ChEMBL document CHEMBL2417491, “Design, synthesis and biological evaluation of aryl pyrimidine derivatives as potential leishmanicidal agents” (Bioorg Med Chem Lett, 2013) can be followed below.

In general, inhibition in vivo refers to the percentage by which the read-out fell short of the control. In general, IC50 refers to the concentration that inhibits the measured activity by half. For orientation: CC50 means the concentration giving 50% cytotoxicity. The term inhibition denotes the percentage by which the read-out fell short of the control.

In data set [1] the test system is Leishmania donovani. In words: Antileishmanial activity against Leishmania donovani infected in golden hamster assessed as inhibition of parasite multiplication at 30 mg/kg, po for 5 days measured after 7 days by Giemsa staining-based assay. The class given is functional.
Data set [2] in a line: (§1) Selectivity index, ratio of CC50 for African green monkey Vero cells to IC50 for Leishmania donovani amastigotes. The class given is functional. The method, boiled down:
(§2)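 Calculated as CC₅₀ on Vero cells divided by IC₅₀ on L. donovani intramacrophage amastigotes. Both values come from 72 h assays: MTT for Vero cells and a luciferase reporter for amastigotes.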

Data set [3] deals with Leishmania donovani. In words: Antileishmanial activity against Leishmania donovani infected in golden hamster assessed as inhibition of parasite multiplication at 50 mg/kg, ip for 5 days measured after 7 days by Giemsa staining-based assay. The class given is functional. Conditions: for inhibition in vivo at 50 mg/kg: route intraperitoneal. A digest of the protocol:
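Hamsters infected with L. donovani received test compounds at 50 mg/kg/day ip for 5 days, starting after the infection was established. Parasite burden was determined by Giemsa staining. Efficacy was expressed as percent inhibition, comparing treated animals, untreated animals and the initial count in treated animals.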

The subject of the next data set is Syrian golden hamster. As to the kind of experiment: Toxicity in golden hamster at 50 mg/kg, ip. The class given is organism-based, Mesocricetus auratus. Also on record: dose 50 mg/kg, route intraperitoneal. Conditions: in vivo.
For data set [4], the system named is Leishmania donovani. As to the kind of experiment: Antileishmanial activity against Leishmania donovani amastigotes infected in mouse J774A1 cells after 72 hrs by luciferase reporter gene assay. The class given is functional, organism-based. To be noted: J774.A1, 72 h. The method, boiled down:
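Macrophage cells were seeded at 4 × 10³ per well, held 24 h in a CO₂ incubator, and then infected with 4 × 10⁴ promastigotes, which transform into intracellular amastigotes. Compounds were added at 0.62–40 and incubated 72 h. Read-out was luminescence after Steady-Glo addition, with inhibition derived against untreated controls. IC₅₀ is the mean of two independent experiments.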

Data set [5] is described as follows: Cytotoxicity against African green monkey Vero cells after 72 hrs by MTT assay. To be noted: chlorocebus sabaeus. The data set is classed as cell-based. A digest of the protocol:
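Monkey kidney Vero cells were exposed to compounds for 72 h. Viable cells were detected with MTT, and CC₅₀ was estimated by the Huber & Koella method. Values are the mean of two independent experiments.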
Background: Tetrazolium assays rely on reduction of a dye to a coloured formazan, in cell work by metabolically active cells.

Data set [6] in a line: Cytotoxicity against mouse J774A1 cells after 72 hrs. The data set is classed as cell-based. Conditions: j774.a1, 72 h.
For data set [7], the system named is Leishmania donovani. As to the kind of experiment: Antileishmanial activity against Leishmania donovani infected in golden hamster assessed as inhibition of parasite multiplication at 40 mg/kg, ip for 5 days measured after 7 days by Giemsa staining-based assay. The class given is functional, organism-based. Also on record: dose 40 mg/kg. The method, boiled down: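 Reference-drug arm in the L. donovani-infected hamster model, dosed at 40 mg/kg ip daily for 5 days. After the infection was established, parasite burden was assessed by Giemsa staining. Percent inhibition came from comparing treated with untreated animals and with the initial count in treated animals.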

The test system of a further data set is Vero. The data set is described as §1. The data set is classed as functional. The method, boiled down: as §2

The source made the active and inactive calls. No cut-off for these calls is given here.

For the molecule `CCCCCCCCCCCCCCCCOP(=O)([O-])OCC[N+](C)(C)C` [MILTEFOSINE], in the data set with Leishmania donovani [1], the inhibition in vivo at 30 mg/kg is 98.1%. Also, in data set [2], the “Ratio CC50/IC50” value was 4.

Turning to `CSc1cc(/C=C/c2ccc(OS(=O)(=O)[O-])cc2)nc(N)n1.[Na+]`, the inhibition in vivo at 50 mg/kg in the data set with Leishmania donovani [3] came out at 55.1%. Further, the Activity result with Syrian golden hamster is listed as “Non-toxic”. In the data set on Leishmania donovani [4], this molecule gave an IC50 of 6.3 µM. Moreover, it took 301 µM to reach half-maximal cytotoxicity in data set [5] (CC50 at 72 h). Besides, the “Ratio CC50/IC50” value in data set [2] is recorded as 48.

`COc1cc(/C=C/c2cc(SC)nc(N)n2)cc(OC)c1OC`: the inhibition result in the data set on Leishmania donovani [3] was “inactive”. Besides, the Activity result in the data set with Syrian golden hamster is listed as “Non-toxic”. Besides, the IC50 in the data set with Leishmania donovani [4] is over 40 µM.

Take `CCOc1cc(/C=C/c2cc(SC)nc(N)n2)ccc1OC1CCCCO1` (stereo not given): the inhibition in vivo at 50 mg/kg in the data set with Leishmania donovani [3] came out at 33.5%. The Activity entry in the data set with Syrian golden hamster is “Non-toxic”. Also, the half-maximal inhibitory concentration (IC50) in the data set with Leishmania donovani [4] was 12.9 µM. In [5], this molecule had a CC50 at 72 h of 248 µM. Besides, the “Ratio CC50/IC50” value in [2] was found to be 19.

Regarding `COc1cc(/C=C/c2cc(SC)nc(N)n2)ccc1O`, the Activity entry with Syrian golden hamster is reported as “Non-toxic”.

For `COc1ccc(/C=C/c2cc(SC)nc(N)n2)cc1OC`, in the data set on Leishmania donovani [3], the inhibition in vivo at 50 mg/kg amounted to 47.1%. For the same molecule, in the data set with Syrian golden hamster, the Activity entry is “Non-toxic”. In the data set with Leishmania donovani [4], this molecule yielded an IC50 of 2 µM. In data set [5], this molecule gave a half-maximal cytotoxic concentration (CC50) at 72 h of 125 µM. Further, the “Ratio CC50/IC50” value in [2] is on record as 62.

`CSc1cc(/C=C/c2ccc(O)cc2)nc(N)n1`: the Activity entry in the data set with Syrian golden hamster was “Non-toxic”.

In the case of `CSc1cc(/C=C/c2ccc(OCc3ccccc3)cc2)nc(N)n1`, the inhibition in vivo at 50 mg/kg in the data set on Leishmania donovani [3] came to 88.4%. Moreover, the Activity entry (with Syrian golden hamster; in data set [6]) was “Non-toxic” throughout. Further, in the data set with Leishmania donovani [4], the IC50 stood at 2 µM. The CC50 at 72 h in data set [5] was 376 µM. Also, the “Ratio CC50/IC50” value in [2] is on record as 188.

Regarding `CSc1cc(/C=C/c2ccc(OC3CCCCO3)cc2)nc(N)n1` (stereo not given), the inhibition in vivo at 50 mg/kg with Leishmania donovani [3] amounted to 54.4%. The Activity result with Syrian golden hamster is recorded as “Non-toxic”. For the same molecule, the midpoint of inhibition in the data set on Leishmania donovani [4], the IC50, lay at 3.6 µM. In addition, half-maximal cytotoxicity in data set [5] (CC50 at 72 h) was put at 122 µM. Further, the “Ratio CC50/IC50” value in data set [2] is recorded as 34.

`COc1ccc(Nc2cc(/C=C/c3ccc(OCc4ccccc4)cc3)nc(N)n2)cc1`: the inhibition in vivo at 50 mg/kg in the data set with Leishmania donovani [3] worked out at 78.1%. Besides, in the data set on Syrian golden hamster, the Activity result is given as “Non-toxic”. Half-maximal inhibition in the data set on Leishmania donovani [4] (IC50) was put at 0.5 µM. In data set [5], this molecule yielded a CC50 at 72 h of 57.8 µM. The “Ratio CC50/IC50” value in data set [2] came to 116.

In the case of Sodium stibogluconate, in the data set with Leishmania donovani [7], the inhibition was found to be 88.5%. The Ratio CC50/IC50 with Vero was over 7.

With `COc1ccc(/C=C/c2cc(SC)nc(N)n2)cc1`, the inhibition in vivo at 50 mg/kg with Leishmania donovani [3] came out at 54.4%. For the same molecule, in the data set with Syrian golden hamster, the Activity entry is “Non-toxic”. The same molecule displayed an IC50 in the data set with Leishmania donovani [4] of 9.1 µM. Besides, the CC50 at 72 h in [5] turned out to be 250 µM. Further, the “Ratio CC50/IC50” value in data set [2] came to 27.

On to `COc1ccc(Nc2cc(/C=C/c3ccc(OC4CCCCO4)cc3)nc(N)n2)cc1` (stereo not given), for which the inhibition in vivo at 50 mg/kg with Leishmania donovani [3] came out at 78.2%. Moreover, the Activity result with Syrian golden hamster was “Non-toxic”. This molecule returned a half-maximal inhibitory concentration (IC50) in the data set on Leishmania donovani [4] of 2.7 µM. In data set [5], this molecule had a CC50 at 72 h of 345 µM. Besides, in data set [2], the “Ratio CC50/IC50” value turned out to be 128.
